# According to ChEMBL document CHEMBL1147355, “Tricolorin A, major phytogrowth inhibitor from Ipomoea tricolor” (J Nat Prod, 1993):
# Assays:
# [1] = test system: Amaranthus hypochondriacus; experiment: Phytogrowth-inhibitory activity against Amaranthus hypochondriacus assessed as inhibition of radicle growth at 100 ug/ml incubated in dark at 27 degC measured after 24 hrs; format: functional; conditions: read-out: GI
# How it was run: (§1)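 Samples in MeOH-H2O (1:1) were added to Petri dishes and air-dried, giving a final 100 µg/ml. Solvent-only dishes served as negative controls and 2,4-D as positive control. Dishes were kept dark at 27°. Radicle length was read at 24 h for A. leucocarpus and 48 h for E. crus-galli. Results are % of untreated control, 4 replicates × 20 seedlings, with ANOVA/Duncan.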
# LNCaP = experiment: Cytotoxicity against human LNCAP cells; format: functional; conditions: read-out: ED50 (the source's name)
# How it was run: (§2)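 Cell lines obtained from ATCC and tested in vitro following an earlier cytotoxicity protocol. The value is reported as ED50.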
# Echinochloa crus-galli [2] = experiment: Phytogrowth-inhibitory activity against Echinochloa crus-galli assessed as inhibition of seed germination incubated in dark at 27 degC measured after 48 hrs; format: functional, organism-based
# How it was run: (§3)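 Seeds in Petri dishes with test sample applied in MeOH-H2O (1:1), solvent air-dried before use. Kept in the dark at 27°: 24 h for Amaranthus, 48 h for E. crus-galli. Germination percentage and radicle length scored. Controls: 2,4-D positive, solvent-only negative. Germination IC50 from linear regression; radicle-growth IC50 from probit analysis.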
# [3] = test system: Amaranthus hypochondriacus; experiment: Phytogrowth-inhibitory activity against Amaranthus hypochondriacus assessed as inhibition of seed germination incubated in dark at 27 degC measured after 24 hrs; format: functional, organism-based; how it was run: as §3
# [4] = (§4) Displacement of [3H]PDBu from protein kinase C in calf brain homogenate by scintillation counting; format: tissue-based, Bos taurus
# How it was run: (§5)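 Incubation mix contained 50 mM Tris/HCl (pH 7.4), 1 mM CaCl2, 39.2 nM [3H]PDBu, 50 µg/ml calf brain homogenate as the protein kinase C source, and compound in DMSO. Tubes ran 1 h at ambient temperature, then were filtered onto glass fiber and counted. Nonspecific binding was taken as the part not displaced by 100-fold excess unlabelled PDBu. Curve used five-fold dilutions from 200 to 0.32 µg/ml, 4 replicates.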
# Bos taurus = organism: Bos taurus; experiment: as §4; format: tissue-based; how it was run: as §5
# Echinochloa crus-galli [5] = experiment: Phytogrowth-inhibitory activity against Echinochloa crus-galli assessed as inhibition of radicle growth incubated in dark at 27 degC measured after 48 hrs; format: functional, organism-based; how it was run: as §3
# Lu1 = experiment: Cytotoxicity against human Lu1 cells; format: functional; conditions: read-out: ED50 (the source's name)
# How it was run: (§6)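 Cell lines established from primary human tumors at a university surgical oncology division and tested in vitro following an earlier cytotoxicity protocol. The value is reported as ED50.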
# Echinochloa crus-galli [6] = experiment: Phytogrowth-inhibitory activity against Echinochloa crus-galli assessed as inhibition of radicle growth at 100 ug/ml incubated in dark at 27 degC measured after 48 hrs; format: functional; conditions: read-out: GI; how it was run: as §1
# Col2 = experiment: Cytotoxicity against human Col2 cells; format: functional; conditions: read-out: ED50 (the source's name); how it was run: as §6
# ZR-75-1 = experiment: Cytotoxicity against human ZR-75-1 cells; format: functional; conditions: read-out: ED50 (the source's name); how it was run: as §2
# [7] = Toxicity in brine shrimp assessed as lethality; format: organism-based; conditions: artemia, in vivo
# A-431 = experiment: Cytotoxicity against human A431 cells; format: functional; conditions: read-out: ED50 (the source's name); how it was run: as §2
# [8] = Cytotoxicity against drug-resistant human KBV1 cells; format: functional; conditions: KB-V1, read-out: ED50 (the source's name)
# HT-1080 = experiment: Cytotoxicity against human HT1080 cells; format: functional; conditions: read-out: ED50 (the source's name); how it was run: as §2
# [9] = test system: Amaranthus hypochondriacus; experiment: Stimulation of Amaranthus hypochondriacus radicle growth at 1 ug/ml incubated in dark at 27 degC measured after 24 hrs relative to control; format: functional
# How it was run: (§7)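 Petri-dish seed assay at 1 µg/ml, with sample in MeOH-H2O (1:1) air-dried before seeding. Held in the dark at 27° and scored at 24 h (Amaranthus) or 48 h (E. crus-galli). Radicle growth expressed relative to untreated controls.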
# SK-MEL-2 = experiment: Cytotoxicity against human SK-MEL-2 cells; format: functional; conditions: read-out: ED50 (the source's name); how it was run: as §6
# [10] = Cytotoxicity against human BC1 cells; format: functional; conditions: read-out: ED50 (the source's name); how it was run: as §6
# P388 = experiment: Cytotoxicity against mouse P388 cells; format: functional; conditions: read-out: ED50 (the source's name); how it was run: as §2
# KB = experiment: Cytotoxicity against human KB cells; format: functional; conditions: read-out: ED50 (the source's name); how it was run: as §2
# [11] = test system: Amaranthus hypochondriacus; experiment: Phytogrowth-inhibitory activity against Amaranthus hypochondriacus assessed as inhibition of radicle growth incubated in dark at 27 degC measured after 24 hrs; format: functional, organism-based; how it was run: as §3
# Staphylococcus aureus = experiment: Antibacterial activity against Staphylococcus aureus ATCC 25923 by agar diffusion technique; format: functional
# Echinochloa crus-galli [12] = experiment: Stimulation of Echinochloa crus-galli radicle growth at 1 ug/ml incubated in dark at 27 degC measured after 48 hrs relative to control; format: functional; how it was run: as §7
smiles,measurement,setting,value
CCCCC[C@H]1CCCCCCCCCC(=O)O[C@H]2[C@H](O)[C@@H](CO)O[C@@H](O[C@H]3[C@H](O1)O[C@H](C)[C@H](O)[C@@H]3O)[C@@H]2O[C@@H]1O[C@@H](C)[C@H](OC(=O)[C@@H](C)CC)[C@@H](O[C@@H]2O[C@@H](C)[C@H](O)[C@@H](O)[C@H]2O)[C@H]1OC(=O)[C@@H](C)CC [TRICOLORIN A],inhibition of growth at 100 µg/mL,[1],68.3%
same,EC50,LNCaP,5.8 µg/mL
same,IC50,Echinochloa crus-galli [2],36.9 µg/mL
same,IC50,[3],152 µg/mL
same,IC50,[4],44.1 µg/mL
same,Activity,Bos taurus,Dose-dependent effect
same,Activity,Echinochloa crus-galli [5],Dose-dependent effect
same,IC50,Echinochloa crus-galli [5],12.6 µg/mL
same,EC50,Lu1,5.5 µg/mL
same,inhibition of growth at 100 µg/mL,Echinochloa crus-galli [6],78.8%
same,EC50,Col2,8.9 µg/mL
same,EC50,ZR-75-1,8.1 µg/mL
same,LC50,[7],18.2 µg/mL
same,EC50,A-431,10.3 µg/mL
same,EC50,[8],> 20 µg/mL
same,EC50,HT-1080,6.3 µg/mL
same,Activity,[9],4%
same,EC50,SK-MEL-2,7.6 µg/mL
same,EC50,[10],2.2 µg/mL
same,EC50,P388,2.2 µg/mL
same,EC50,KB,> 20 µg/mL
same,Activity,[11],Dose-dependent effect
same,IC50,[11],37 µg/mL
same,MIC,Staphylococcus aureus,1.8 µg/mL
same,Activity,Echinochloa crus-galli [12],4%
"O=C(O)COc1ccc(Cl)cc1Cl [2,4-DICHLOROPHENOXYACETIC ACID]",Activity,[9],4%
same,Activity,Echinochloa crus-galli [12],4%
